Measured values: article PMC7379967 (The Febs Journal, 2018)

Target: human neutrophil proMMP‐9 (Homo sapiens, UniProt P14780)
Type: biochemical
Conditions: zymography
How it was run: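 Neutrophil proMMP-9 was incubated with recombinant human MMP-3 catalytic domain (enzyme/substrate 1/20), either alone or with galectin-3 (proMMP-9/galectin-3 1/10). Samples were taken at 0, 0.16, 0.5, 1, 2 and 3 h. Galectins were expressed in E. coli BL21-AI and affinity-purified on α-lactose agarose. Conversion to active MMP-9 was read by gelatin zymography, with recombinant proMMP-9 standard loaded as a reference.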

Chain of human neutrophil proMMP‐9 (P14780 20-707 limits assumed): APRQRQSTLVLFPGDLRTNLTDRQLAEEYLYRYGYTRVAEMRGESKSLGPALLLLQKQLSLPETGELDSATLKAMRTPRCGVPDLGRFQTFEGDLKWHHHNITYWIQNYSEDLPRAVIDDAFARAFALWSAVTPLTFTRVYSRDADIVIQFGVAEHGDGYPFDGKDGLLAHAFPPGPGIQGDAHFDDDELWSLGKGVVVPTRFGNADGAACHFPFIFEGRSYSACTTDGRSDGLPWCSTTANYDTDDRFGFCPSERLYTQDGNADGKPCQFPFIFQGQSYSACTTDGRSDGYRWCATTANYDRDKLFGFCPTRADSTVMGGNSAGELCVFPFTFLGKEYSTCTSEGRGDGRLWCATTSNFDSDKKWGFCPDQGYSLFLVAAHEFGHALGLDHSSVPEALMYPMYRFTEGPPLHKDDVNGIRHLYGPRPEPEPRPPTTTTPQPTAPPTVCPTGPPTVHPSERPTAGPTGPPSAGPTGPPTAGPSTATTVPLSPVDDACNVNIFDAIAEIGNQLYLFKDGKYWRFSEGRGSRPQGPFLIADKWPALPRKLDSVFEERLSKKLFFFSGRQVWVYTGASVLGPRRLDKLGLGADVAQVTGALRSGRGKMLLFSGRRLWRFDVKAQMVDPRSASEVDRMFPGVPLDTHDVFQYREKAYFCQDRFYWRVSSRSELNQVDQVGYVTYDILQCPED

effect on stepwise activation of neutrophil proMMP‐9 by MMP‐3 (cdMMP‐3 1/20, proMMP‐9/galectin‐3 1/10, 0-3 h, Fig. 9A): reduced
effect on activation of neutrophil proMMP‐9 by MMP‐3, overnight incubation (overnight, proMMP‐9/galectin‐3 1/10, Fig. 9B): prevented activation by MMP‐3
Substance: galectin‐3: human galectin‐3 (Met1‐Ile250) fused to C‐terminal tag SG(H)6SC, expressed in E. coli
